Results on six compounds are retold here after paper PMC6426238 (Helvetica chimica acta, 2018).

One data set deals with Caco2-cells. Particulars: degraded cyanophycin dipeptides; cited from earlier work.
A further data set deals with MCF-7 cells. Nature of the data set: cell penetration by confocal fluorescence microscopy. Type of data set: cell-based. Particulars: FAM-labeled peptides, membrane stain R18. In short, it runs like this:
(§1)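 FAM-labelled octa-Adp derivatives (side chains as free carboxylic acids, esters or amides) were purified by preparative HPLC. Unless stated otherwise, TFA counter-ions were removed with OH-form anion-exchange resin before use.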

Another data set deals with HEK293 cells. The data set is described as above. The format is cell-based. Particulars: FAM-labeled peptides, membrane stain R18. In short, it runs like this:
as §1

A further data set relates to Plasmodium berghei. Nature of the data set: parasitaemia reduction after intravenous tail-vein injection to infected mice. The format is in vivo. Particulars: P. berghei-infected mice. In short, it runs like this:
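Single intravenous injection into the tail vein of mice, either uninfected or infected with Plasmodium berghei. Test compound was given in 0.9% NaCl at 0.01 ml/g body weight, with doses in μmol/kg. Oligo-arginine TFA salts were treated with Amberlyst A-26 (OH form) resin to remove TFA. Doses refer to the free peptide unless a TFA salt is stated. Read-outs were acute signs (death and its timing, heart rate, ataxia) and parasitaemia reduction in infected mice.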

For `N=C(N)NCCC[C@H](NC(=O)CC(N)C(=O)O)C(=O)O` (stereo partly drawn) [H-Adp-OH, H-βAsp-αArg-OH], the “absorption by Caco2-cells” value in the data set on Caco2-cells was “absorbed”.

For the compound FAM-(Adp(OMe))8-NH2 [Compound 8], the “cell permeability (CFM)” value with MCF-7 cells and with HEK293 cells was “mediocre to high cell permeability” each time.

Consider `O=CN(O)CCCP(=O)(O)O` [Na-fosmidomycin, fosmidomycin], for which the Parasitaemia reduction result with Plasmodium berghei (i.v. dose 1.5·10^4 μmol/kg) was “No parasitaemia reduction (Parasitaemia reductions < 20% must be considered non-significant in this investigation: ‘no parasitaemia reduction’)”; with Plasmodium berghei (i.v. dose 1.5·10^6 μmol/kg) it was 95% Parasitaemia reduction; in the data set on Plasmodium berghei (i.v. dose 5·10^3 μmol/kg), “No parasitaemia reduction (Parasitaemia reductions < 20% must be considered non-significant in this investigation: ‘no parasitaemia reduction’)”; in the data set on Plasmodium berghei (i.v. dose 5·10^5 μmol/kg), 72% Parasitaemia reduction.

Turning to FAM-Adp8-NH2 [Compound 7], the “cell permeability (CFM)” value in the data set with MCF-7 cells and in the data set with HEK293 cells was “does not enter the cells at all” throughout.

Turning to FAM-(Adp(NMe2))8-NH2 [Compound 9], the “cell permeability (CFM)” value in the data set on MCF-7 cells and with HEK293 cells was “mediocre to high cell permeability” in each case.

Regarding `NCCCC[C@H](NC(=O)C[C@H](N)C(=O)O)C(=O)O` [β-Asp-Lys], in the data set on Caco2-cells, the “absorption by Caco2-cells” value is reported as “absorbed”.
